These results are taken from ChEMBL document CHEMBL1137646, “Intracellular metabolism and persistence of the anti-human immunodeficiency virus activity of 2',3'-didehydro-3'-deoxy-4'-ethynylthymidine, a novel thymidine analog” (Antimicrob Agents Chemother, 2007).

The subject of data set [1] is CCRF-CEM. Kind of data set: Drug metabolism in human CEM cells assessed as radioactive zidovudine monophosphate accumulation at 2 uM assessed per 10^6 cells. The note with it: TDE = time-dependent effect. Format: ADME, cell-based. In short, it runs like this: (§1)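 CEM cells (2 x 10^7/ml) in RPMI 1640 with 10% dialyzed FBS were incubated at 37°C with 2 µM [3H]analog (75 mCi/mmol) and harvested at 2, 4, 8, 12, 16 and 24 h. Cells were washed in ice-cold PBS with 20 µM dipyridamole and extracted with 15% TCA. Neutralized extracts were separated on a Partisil SAX column with an H2O to 300 mM potassium phosphate gradient and radiometric detection, reported as pmol/10^6 cells, mean ± SD of three experiments.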

The subject of data set [2] is CCRF-CEM. Kind of data set: Drug metabolism in human CEM cells assessed as radioactive zidovudine diphosphate accumulation at 2 uM assessed per 10^6 cells. Format: ADME, cell-based. To be noted: TDE = time-dependent effect. An outline of the steps:
as §1

Data set [3] has as its system CCRF-CEM. Kind of data set: Drug metabolism in human CEM cells assessed as radioactive zidovudine triphosphate accumulation at 2 uM assessed per 10^6 cells. Format: ADME, cell-based. To be noted: TDE = time-dependent effect. In short, it runs like this:
as §1

Data set [4] concerns CCRF-CEM. Kind of data set: Drug metabolism in human CEM cells assessed as radioactive 2', 3'-didehydro-3'-deoxy-4'-ethynylthymidine diphosphate accumulation at 2 uM assessed per 10^6 cells. Format: ADME, cell-based. To be noted: TDE = time-dependent effect. An outline of the steps:
as §1

Data set [5] has as its system CCRF-CEM. Kind of data set: Drug metabolism in human CEM cells assessed as radioactive 2', 3'-didehydro-3'-deoxy-4'-ethynylthymidine triphosphate accumulation at 2 uM assessed per 10^6 cells. The data set is classed as ADME, cell-based. The note with it: TDE = time-dependent effect. An outline of the steps: as §1
Data set [6] relates to CCRF-CEM. Kind of data set: Drug metabolism in human CEM cells assessed as radioactive stavudine monophosphate accumulation at 2 uM assessed per 10^6 cells. The note with it: TDE = time-dependent effect. The data set is classed as ADME, cell-based. In short, it runs like this: as §1
The subject of data set [7] is CCRF-CEM. Kind of data set: Drug metabolism in human CEM cells assessed as radioactive stavudine triphosphate accumulation at 2 uM assessed per 10^6 cells. Format: ADME, cell-based. To be noted: TDE = time-dependent effect. An outline of the steps: as §1
In data set [8] the test system is CCRF-CEM. Kind of data set: Drug metabolism in human CEM cells assessed as radioactive 2', 3'-didehydro-3'-deoxy-4'-ethynylthymidine monophosphate accumulation after 12 hrs assessed per 10^6 cells. The data set is classed as ADME, cell-based. An outline of the steps: as §1
Data set [9] relates to CCRF-CEM. Kind of data set: Drug metabolism in human CEM cells assessed as radioactive 2', 3'-didehydro-3'-deoxy-4'-ethynylthymidine diphosphate accumulation after 12 hrs assessed per 10^6 cells. The data set is classed as ADME, cell-based. An outline of the steps:
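For the dose series, CEM cells took up [3H]4'-Ed4T at 0.2/0.25, 0.5, 1 and 2 µM (150 mCi/mmol) for 12 h. TCA extracts were neutralized and the mono-, di- and triphosphates resolved by SAX-HPLC with radioactivity detection. Values are pmol/10^6 cells, mean ± SD, three independent experiments.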

Data set [10] relates to CCRF-CEM. Kind of data set: Drug metabolism in human CEM cells assessed as radioactive 2', 3'-didehydro-3'-deoxy-4'-ethynylthymidine triphosphate accumulation after 12 hrs assessed per 10^6 cells. Format: ADME, cell-based. In short, it runs like this: as §1
The test system of data set [11] is RKO. Kind of data set: Drug metabolism in doxycyclin-induced Tet-On gene expressing human RKO cells producing thymidylate kinase assessed as increase in radioactive 2', 3'-didehydro-3'-deoxy-4'-ethynylthymidine triphosphate accumulation at 2 uM after 16 hrs assessed per 10^6 cells by HPLC analysis relative to control. The data set is classed as ADME, cell-based. In short, it runs like this:
(§2)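 TMPK Tet-On RKO cells were seeded at 5 x 10^5 per dish with doxycycline at 0, 50 or 3,000 ng/ml for 48 or 72 h, then pulsed for 16 h with 2 µM [5'-3H]4'-Ed4T (478 mCi/mmol). After a cold PBS wash containing 20 µM dipyridamole, cells were extracted with 15% TCA and neutralized with trioctylamine/trichlorotrifluoroethane. Metabolites were quantified by radio-HPLC as pmol/10^6 cells, n=3.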

Data set [12] relates to RKO. Kind of data set: Drug metabolism in doxycyclin-induced Tet-On gene expressing human RKO cells producing 3-phosphoglycerate kinase assessed as increase in radioactive 2', 3'-didehydro-3'-deoxy-4'-ethynylthymidine triphosphate accumulation at 2 uM after 16 hrs assessed per 10^6 cells by HPLC analysis relative to control. Format: ADME, cell-based. An outline of the steps: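 Tet-On PGK RKO cells (5 x 10^5 per dish) were induced with doxycycline at 0, 50 or 100 ng/ml for 48 or 72 h, then given 2 µM [5'-3H]4'-Ed4T (478 mCi/mmol) for 16 h. Cells were washed in cold PBS with 20 µM dipyridamole and extracted with 15% TCA. Neutralized extracts went through SAX-HPLC with radiometric detection, expressed as pmol/10^6 cells, mean of three experiments.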

Data set [13] deals with CCRF-CEM. Kind of data set: Stability in human CEM cells assessed as intracellular radioactive phosphorylated metabolite accumulation at 2 uM incubated for 24 hrs measured after 8 hrs of compound removal assessed per 10^6 cells. The data set is classed as ADME, cell-based. An outline of the steps: (§3)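 CEM cells were loaded with 2 µM [3H]analog (75 mCi/mmol) for 24 h, washed, and resuspended in drug-free medium. Intracellular metabolites were then measured by SAX-HPLC with radiometric detection at 0, 2, 4, 8, 12 and 24 h after removal. Values are pmol/10^6 cells, mean ± SD of three experiments.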

Data set [14] relates to CCRF-CEM. Kind of data set: Stability in human CEM cells assessed as intracellular radioactive triphosphate metabolite accumulation at 2 uM incubated for 24 hrs measured after 24 hrs of compound removal assessed per 10^6 cells. The data set is classed as ADME, cell-based. An outline of the steps: as §3
For data set [15], the system named is RKO. Kind of data set: Drug metabolism in doxycyclin-induced Tet-On gene expressing human RKO cells producing thymidylate kinase assessed as radioactive 2', 3'-didehydro-3'-deoxy-4'-ethynylthymidine diphosphate accumulation after 16 hrs assessed per 10^6 cells by HPLC analysis. The data set is classed as ADME, cell-based. In short, it runs like this: as §2

In data set [16] the test system is Human immunodeficiency virus 1. Kind of data set: Antiviral activity against 0.1 MOI HIV1 3B infected in human TZM-b1 cells assessed as inhibition of viral replication after 24 hrs by luciferase assay. Format: functional, organism-based. An outline of the steps:
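TZM-bl cells in phenol red-free RPMI 1640 were infected with HIV-1 IIIB (MOI 0.1) at the time of adding drug at various concentrations, and drug and virus stayed together for 24 h. Lysate luciferase was measured with uninfected background subtracted, in quintuple wells. Inhibition was the mean signal relative to drug-free infected cells.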

The test system of data set [17] is Human immunodeficiency virus 1. Kind of data set: Antiviral activity against 0.1 MOI HIV1 3B in 24 hrs pretreated human TZM-b1 cells infected 0 hr post drug removal assessed as inhibition of viral replication at 1 uM measured 24 hrs postinfection by luciferase assay. The data set is classed as functional. To be noted: Human immunodeficiency virus 1, 3B. In short, it runs like this:
(§4)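 TZM-bl cells were plated in phenol red-free RPMI 1640, allowed to adhere 15–18 h at 37°C, then exposed to a range of drug concentrations for 24 h. Medium was changed to remove extracellular drug, and cells were infected with HIV-1 IIIB (MOI 0.1) at 0, 24 or 48 h after removal. Luciferase was read 24 h post-infection with uninfected-cell background subtracted, in quintuple wells, and expressed relative to no-drug wells.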

The subject of data set [18] is Human immunodeficiency virus 1. Kind of data set: Antiviral activity against 0.1 MOI HIV1 3B in 24 hrs pretreated human TZM-b1 cells infected 0 hr post drug removal assessed as inhibition of viral replication at 3 uM measured 24 hrs postinfection by luciferase assay. To be noted: Human immunodeficiency virus 1, 3B. Format: functional. An outline of the steps:
as §4

Data set [19] has as its system Human immunodeficiency virus 1. Kind of data set: Antiviral activity against 0.1 MOI HIV1 3B in 24 hrs pretreated human TZM-b1 cells infected 0 hr post drug removal assessed as inhibition of viral replication at 4 uM measured 24 hrs postinfection by luciferase assay. The data set is classed as functional. To be noted: Human immunodeficiency virus 1, 3B. In short, it runs like this: as §4

Data set [20] deals with Human immunodeficiency virus 1. Kind of data set: Antiviral activity against 0.1 MOI HIV1 3B in 24 hrs pretreated human TZM-b1 cells infected 0 hr post drug removal assessed as inhibition of viral replication at 5 uM measured 24 hrs postinfection by luciferase assay. The data set is classed as functional. The note with it: Human immunodeficiency virus 1, 3B. In short, it runs like this: as §4

In data set [21] the test system is Human immunodeficiency virus 1. Kind of data set: Antiviral activity against 0.1 MOI HIV1 3B in 24 hrs pretreated human TZM-b1 cells infected 0 hr post drug removal assessed as inhibition of viral replication at 6 uM measured 24 hrs postinfection by luciferase assay. The data set is classed as functional. The note with it: Human immunodeficiency virus 1, 3B. An outline of the steps:
as §4

Data set [22] relates to Human immunodeficiency virus 1. Kind of data set: Antiviral activity against 0.1 MOI HIV1 3B in 24 hrs pretreated human TZM-b1 cells infected 24 hrs post drug removal assessed as inhibition of viral replication at 1 uM measured 24 hrs postinfection by luciferase assay. The data set is classed as functional. To be noted: Human immunodeficiency virus 1, 3B. An outline of the steps:
as §4

The inhibition is how much of the control response was suppressed. In the case of `C#C[C@@]1(CO)C=C[C@H](n2cc(C)c(=O)[nH]c2=O)O1` [CENSAVUDINE], the Activity result in the data set on CCRF-CEM [1], with CCRF-CEM [2], in the data set on CCRF-CEM [3], with CCRF-CEM [4], in the data set on CCRF-CEM [5] and in the data set on CCRF-CEM [6] was “tde” each time. Also, the Activity entry in the data set with CCRF-CEM [7] is on record as “tde”; in the data set with CCRF-CEM [8] it was “Dose-dependent effect”; in the data set on CCRF-CEM [9] it was “Dose-dependent effect”; in the data set with CCRF-CEM [10] it was “Dose-dependent effect”; with RKO [15], “Dose-dependent effect”. Besides, the “fold change (FC)” value is on record as 3 with RKO [11] and 2.3 with RKO [12]. Moreover, the Stability worked out at 1.07 pmol in the data set with CCRF-CEM [13] and 0.2 pmol in the data set on CCRF-CEM [14]. Moreover, the inhibition entry in data set [16] was “Dose-dependent effect”. Further, the inhibition at 1 µM is 50% in [17] and above 50% in data set [22]. The inhibition at 3 µM in data set [18] is 50%. Also, the inhibition at 4 µM in data set [19] came to 50%. In data set [20], the inhibition at 5 µM is 50%. Moreover, the inhibition at 6 µM in [21] turned out to be 50%.
